Compounds with a hit are over-represented: about 1.8% of the library has one in this group of screens.
CHOP UPR activ = activators of apoptotic arm of unfolded protein response (CHOP); CHO-CHOP luciferase reporter, UPR activation, luminescence; percent of tunicamycin response over DMSO baseline; activation, % at 10 µM; actives 0.34% (n = 330,000);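 active = at 10 µM dose, activation of 40% or more, normalized to positive control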
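assay system = CHO CHOP reporter cells | amount = 500 CHO-CHOP cells per well | buffer or medium = F12 with 10% FBS | incubation = 16-18 h cell attachment, then 6 h compound exposure, 37 °C | detection = luminescence read with Steady-Glo | read-out = percent activation relative to tunicamycin control | controls = tunicamycin high control, DMSO low control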
697 NFkB inh = lowers PMA/ionomycin-induced NF-kB signal in 697 B cells. AID 435022. inhibition, % at 4 µM. 697 B-cell NF-kB luciferase reporter, 16 h. actives 0.33% (n = 330,000); in the data active = inhibition above about 35%
XBP1 UPR activ = adaptive UPR (XBP1) activation | CHO-XBP1 luciferase reporter, IRE1-XBP1 UPR activation, luminescence; percent of tunicamycin response, DMSO as zero | activation, % at 20 µM | actives 0.33% (n = 330,000);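 active = versus positive control, 20 µM dose yields 30% or more activation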
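Material: CHO cell line with stable XBP1 luciferase reporter; schedule: 16-18 h cell attachment at 37 °C, then 6 h compound exposure; signal: glow luminescence from Steady-Glo reagent; medium: serum-containing F12 medium, 10% FBS; benchmarks: tunicamycin 10 µg/mL and vehicle-only wells; read-out: percent activation relative to tunicamycin reference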
CRFBP-R2 block = CRF-BP/CRF-R2 complex antagonism | actives 0.59% (n = 350,000) | HEK293 CRF-R2/CRF-BP, CRF-induced calcium fluorescence | inhibition, % at 11.8 µM | AID 588475;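 active = inhibition of the ligand-induced calcium signal above about 50% at the single tested concentration, limit read from the data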
Jurkat NFkB inh = inhibitors of the PMA/ionomycin-induced NF-kB reporter in Jurkat cells | inhibition, % at 4 µM | actives 0.53% (n = 330,000) | PMA/ionomycin-induced NF-kB luciferase reporter, luminescence; in the data active = inhibition above about 50%
Hits are given with their value; . = inactive; / = not tested or not shown.

SMILES	CHOP UPR activ	697 NFkB inh	XBP1 UPR activ	CRFBP-R2 block	Jurkat NFkB inh
Cc1nc2c(cnn2CCO)c(=O)[nH]1	/	/	/	.	/
N#CCc1ccc(NS(=O)(=O)c2cccs2)cc1	.	.	.	112	.
Cc1ccc(Cl)cc1N1CCN(C(=O)Cc2c(C(=O)O)[nH]c3ccc(Cl)cc23)CC1	.	.	.	62	.
COc1ccc(CN(CCC(c2ccccc2)c2ccc(OC(C)C)cc2)C(=O)CCl)cc1OC (centres undefined)	.	.	.	53.3	.
Cc1ccc(CCNS(=O)(=O)c2cc3c(cc2Cl)NC(=O)CO3)cc1	.	.	.	.	.
Cc1cc(OCC(=O)C(C)(C)C)c2c(C)c(C)c(=O)oc2c1	.	.	.	108.6	.
Cc1ccc2cccc(Oc3ncnc4scc(-c5ccccc5)c34)c2n1	.	.	.	65.9	.
CCN(CC)C1Oc2cc3c(cc2C(c2cccc(OC)c2O)C1C)OCO3 (centres undefined)	/	/	/	120.4	/
CCCCN(CC)CCCNC(=O)c1cn(C)c2ccc(S(=O)(=O)N(C)C3CCCCC3)cc2c1=O	.	.	.	.	.
CC(C)Cn1cc(C(=O)N2CCC(C)CC2)c2c3ccccc3n(C)c2c1=O	.	.	.	50	.
CCCCn1c(NC(=O)c2ccc(Br)o2)c(S(=O)(=O)c2ccccc2)c2nc3ccccc3nc21	.	.	.	78	.
CC(C)C1Nc2c(O)cc(Cl)c([N+](=O)[O-])c2C2C=CCC21 (centres undefined)	/	/	/	59	/
CCN(CC)CCOC(=O)C(Cc1ccco1)Cc1cccc2ccccc12 (centres undefined)	.	.	.	52.4	.
O=C(c1ccccc1)c1nc2ccccc2[nH]c1=O	.	.	.	66.8	.
CC(C)CSC1=NSC2=NC(=O)/C(=C\c3cccs3)C(=N)N12	.	.	.	74.9	.
CCCn1nc([N+](=O)[O-])c(C(C#N)c2nc3ccccc3o2)c(Cl)c1=O (centres undefined)	.	.	.	74.4	.
O=C1CN(C(=O)COc2cccc(F)c2)c2ccccc2N1	.	.	.	/	.
O=C1C(=Cc2cccs2)C(=O)c2ccccc21	.	.	.	55	.
COc1ccc(C(=O)Nc2ccccc2C(N)=O)cc1	.	.	.	.	.
COc1ccc(C(=O)/C(C#N)=N/Nc2ccccc2[N+](=O)[O-])cc1	.	.	.	61	.
COc1cccc(CNC(=O)COC(=O)c2ccc(Cl)s2)c1	.	.	.	.	.
CCc1cc2c(=O)n(Cc3ccco3)c(SCC(=O)NCC3CCCO3)nc2s1 (centres undefined)	.	.	.	.	.
COCCNC(=O)c1ccc2c3n(nc2c1)-c1ccccc1CO3	.	.	.	.	.
CCN(CC(=O)Nc1cccc(OC)c1)C(=O)c1cnc(Cl)c(Cl)c1	.	.	.	.	.
COC(=O)C1CCN(C(=O)COC(=O)c2cc([N+](=O)[O-])ccc2N2CCOCC2)CC1	.	.	.	105	.
SMILES	CHOP UPR activ	697 NFkB inh	XBP1 UPR activ	CRFBP-R2 block	Jurkat NFkB inh
CCCCn1c(N)c(N(CCOC)C(=O)CN2C(=O)C3CCCCC3C2=O)c(=O)[nH]c1=O (centres undefined)	.	.	.	.	.
O=C(NCc1ccccc1)c1cccc(NC(=O)c2ccccc2)c1	/	/	/	.	/
N/C(Cc1ccccc1Sc1ccccc1)=N\O	.	.	.	61	.
O=C1CN2C(=Nc3ccc(Br)cc3C2c2ccccc2)CCN1 (centres undefined)	.	.	.	.	.
CCOC(=O)Nc1sc(C)nc1-c1ccccc1	.	.	.	.	.
COc1cc(OC)cc(C(=O)Nc2ccc(S(=O)(=O)Nc3cnc4ccccc4n3)cc2)c1	.	.	.	65	.
COc1ccc(NC(=S)Nc2ccc(Oc3ccccc3)cc2)cc1	.	.	.	.	.
COc1ccc(CCNC(=O)c2cccn2C)cc1	.	.	.	55	.
Cc1cccc(NC(=O)NNS(=O)(=O)c2ccc(F)cc2)c1	.	.	.	.	.
Cc1nc(N)sc1-c1csc(Nc2ccccn2)n1	/	/	/	.	/
ClCC(CNCc1ccccc1)c1ccccc1 (centres undefined)	/	/	/	.	/
O=S(=O)(Cc1ncc(C(F)(F)F)cc1Cl)c1ccccc1	.	.	.	.	.
COc1ccc(/C=N/OCC(=O)N=Nc2c(O)[nH]c3ccc(Br)cc23)cc1	.	.	.	55	.
N#Cc1ccsc1NC(=O)c1ccc(Cl)c([N+](=O)[O-])c1	.	.	.	72	.
COc1ccc(-c2nnc(SCC(=O)c3ccc(C)o3)o2)cc1	/	/	/	.	/
COc1ccc2c(C)cc(SCn3nnc4ccccc4c3=O)nc2c1	.	.	.	53	.
Cc1ccc(S(=O)(=O)NC2=NCN(C3CCN(Cc4ccccc4)CC3)CN2)cc1	.	.	.	108.9	.
COc1ccc(NC(=O)CCS(=O)(=O)c2ccc(Cl)cc2)cc1	.	.	.	.	.
COc1ccc(C2(C)NC(=O)N(CC(=O)Nc3ccc(-c4nc5ccc(C)cc5s4)cc3)C2=O)cc1 (centres undefined)	.	.	.	.	.
CCN1C(=O)CC2CCCC1C2 (centres undefined)	/	/	/	75.0	/
Cc1ccc(-c2nc3sc4c(c3c(=O)n2N)CC(C)(C)OC4)cc1	.	.	.	.	.
Cc1cc(C)c(S(=O)(=O)Cc2ccccc2)c(OC(C)C)n1	.	.	.	.	.
CCN(CCO)Cc1csc2cccc(Br)c12	.	.	.	83	.
COc1cc(OC)c(OC)cc1/C=C1\Oc2cc(OCC(=O)N3Cc4ccccc4C[C@H]3C(=O)O)ccc2C1=O	.	.	.	.	.
COc1cccc(Nc2ccccc2C(=O)O)c1	.	.	.	.	.
Cc1c(C(=O)NCCc2ccccc2)oc2ccccc12	.	.	.	.	.
O=C(O)C1OC1(c1ccccc1Cl)c1ccccc1Cl (centres undefined)	/	/	/	69	/
C/C(=N/NC(=O)CNC(=O)C1COc2ccccc2O1)c1ccc([N+](=O)[O-])cc1 (centres undefined)	.	.	.	.	.
COc1cccc(N2CCN(C(=O)CCNS(=O)(=O)c3ccc(F)c(F)c3)CC2)c1	.	.	.	.	.
CC(=O)c1ccc(OC(=O)Cc2cccc3ccccc23)cc1	.	.	.	.	.

Source: PubChem BioAssay (Sanford-Burnham Center for Chemical Genomics)
